Data set [1] has as its system RAW264.7. Nature of the data set: Cytotoxicity against mouse RAW264.7 cells assessed as reduction in cell survival at 1 uM after 9 days Giemsa staining based assay. It counts as toxicity. To be noted: raw264.7, 216 h, time 9 day. In a few lines: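 Raw264.7 cells plated at 50, 100 and 200 viable cells in duplicate wells, primed 48 h with 100 ng ml⁻¹ LPS, then given fresh media containing 1 μM inhibitor. Grown 9 days, then fixed in methanol-acetic acid (3:1) and stained 30 min with 10% Giemsa. Colonies over 20 cells counted. Survival expressed as percent of colonies on plates without LPS or inhibitor.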

Data set [2] addresses T1, Histone-lysine N-methyltransferase EHMT2 (Mus musculus) (UniProt Q9Z148).
T1 sequence (whole entry): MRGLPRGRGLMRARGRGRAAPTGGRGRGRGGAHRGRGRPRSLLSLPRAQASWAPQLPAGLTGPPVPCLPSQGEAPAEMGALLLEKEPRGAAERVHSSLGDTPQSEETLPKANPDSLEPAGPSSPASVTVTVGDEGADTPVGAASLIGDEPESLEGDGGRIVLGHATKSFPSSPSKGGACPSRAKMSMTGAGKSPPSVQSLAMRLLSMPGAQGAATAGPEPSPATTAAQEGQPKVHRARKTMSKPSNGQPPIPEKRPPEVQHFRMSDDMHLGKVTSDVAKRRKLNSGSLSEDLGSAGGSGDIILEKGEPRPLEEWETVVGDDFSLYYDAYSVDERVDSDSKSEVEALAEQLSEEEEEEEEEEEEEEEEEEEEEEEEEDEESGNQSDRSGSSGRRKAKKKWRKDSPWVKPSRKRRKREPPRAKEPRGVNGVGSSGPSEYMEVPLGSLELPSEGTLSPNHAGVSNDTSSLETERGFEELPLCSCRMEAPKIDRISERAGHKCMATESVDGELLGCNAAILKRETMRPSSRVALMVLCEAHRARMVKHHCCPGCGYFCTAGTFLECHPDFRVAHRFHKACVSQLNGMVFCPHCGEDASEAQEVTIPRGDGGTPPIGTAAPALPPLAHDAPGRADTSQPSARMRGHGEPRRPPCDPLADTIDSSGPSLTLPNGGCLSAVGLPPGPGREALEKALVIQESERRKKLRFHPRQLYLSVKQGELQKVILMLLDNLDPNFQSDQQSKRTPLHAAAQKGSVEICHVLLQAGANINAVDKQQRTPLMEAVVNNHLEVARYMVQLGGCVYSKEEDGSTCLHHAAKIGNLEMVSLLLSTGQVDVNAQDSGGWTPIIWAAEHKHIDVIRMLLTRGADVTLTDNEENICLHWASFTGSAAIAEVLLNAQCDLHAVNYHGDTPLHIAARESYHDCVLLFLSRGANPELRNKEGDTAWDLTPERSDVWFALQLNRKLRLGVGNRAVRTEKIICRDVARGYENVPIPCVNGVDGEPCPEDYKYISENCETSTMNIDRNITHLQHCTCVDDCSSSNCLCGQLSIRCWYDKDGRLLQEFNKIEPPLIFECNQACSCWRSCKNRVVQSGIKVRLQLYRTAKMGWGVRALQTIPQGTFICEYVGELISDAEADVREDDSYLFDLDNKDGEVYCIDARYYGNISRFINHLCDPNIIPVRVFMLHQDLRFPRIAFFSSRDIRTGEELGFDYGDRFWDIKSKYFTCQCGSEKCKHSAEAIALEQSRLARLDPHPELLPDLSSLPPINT
Conditions: C57BL/6, BMDM, dose 250.0 nM, time 16.0 hrs.

For data set [3], the target named is T1, Histone-lysine N-methyltransferase EHMT2 (Mus musculus). Conditions: C57BL/6, RAW264.7, dose 250.0 nM, time 16.0 hrs.
Data set [4] shares this target. To be noted: C57BL/6, RAW264.7, dose 250.0 nM, time 16.0 hrs. The source holds these as a separate data set.
Data set [5] has the same target. Conditions: C57BL/6, BMDM, dose 250.0 nM, time 16.0 hrs. The source holds these as a separate data set.
Data set [6] shares this target. To be noted: C57BL/6, BMDM, dose 250.0 nM, time 16.0 hrs. The source holds these as a separate data set.
Data set [7] shares this target. Conditions: C57BL/6, BMDM, dose 250.0 nM, time 16.0 hrs. This is another data set of the same source.
Data set [8] has as its system RAW264.7. Nature of the data set: Down regulation of c-Myc protein expression in LPS tolerant mouse RAW264.7 cells at 1 ug/ml upto 90 mins in presence of LPS by immunoblot analysis. To be noted: dose 1.0 µg/ml. It is filed as functional, cell-based. Put shortly: (§1)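 Raw264.7 cells (shRNA G9a-knockdown line with ≥90% knockdown, or empty-vector control) primed with 100 ng ml⁻¹ LPS for 24 h, then given 1 µg ml⁻¹ cycloheximide for indicated times. c-Myc was detected by anti-c-Myc immunoblot with γ-tubulin loading control. Bands were quantified by densitometry and plotted, and half-life was read from the fitted curve.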
On the technique in general: A western blot detects proteins with antibodies after separation by electrophoresis.

The subject of data set [9] is RAW264.7. The experiment in a line: Down regulation of c-Myc protein expression in LPS tolerant mouse RAW264.7 cells with G9a knockdown at 1 ug/ml upto 90 mins by immunoblot analysis. Conditions: dose 1.0 µg/ml. It counts as functional, cell-based. In a few lines:
as §1

Data set [10] relates to RAW264.7. The experiment in a line: Down regulation of c-Myc protein expression in LPS tolerant mouse RAW264.7 cells with G9a overexpression at 1 ug/ml upto 90 mins in presence of LPS by immunoblot analysis. It is filed as functional, cell-based. Conditions: dose 1.0 µg/ml.
The test system of data set [11] is RAW264.7. Nature of the data set: Upregulation of C-Myc protein expression in LPS tolerant mouse RAW264.7 cells at 10 uM upto 4 hrs in presence of LPS by immunoblot analysis. It is filed as functional, cell-based.
Data set [12] has as its system RAW264.7. Nature of the data set: Upregulation of C-Myc protein expression in LPS tolerant mouse RAW264.7 cells with G9a knock down at 10 uM upto 4 hrs in presence of LPS by immunoblot analysis. It is filed as functional, cell-based.
The test system of data set [13] is RAW264.7. Nature of the data set: Upregulation of C-Myc protein expression in LPS tolerant mouse RAW264.7 cells in presence of G9a/LPS at 10 uM upto 4 hrs by immunoblot analysis. It is filed as functional, cell-based.

Calls of active or inactive are those of the source. The calls are words filed in the database; no cut-off is given here. Where a SMILES comes first, the peptide text is derived from it. The star is where a group is joined. Cbz = O=C(OCc1ccccc1)*

For `COc1cc2c(NC3CCN(C(C)C)CC3)nc(C3CCCCC3)nc2cc1OCCCN1CCCC1`, in the data set with RAW264.7 [1], the Activity result is on record as “Toxic”. In addition, the inhibition entry in data set [2], in [3], in data set [4], in data set [5], in [6] and in [7] was “Active” in each case.
As to `C[C@@H]1C[C@@H]([C@H](O)CC2CC(=O)NC(=O)C2)C(=O)[C@@H](C)C1`, the result in the data set on RAW264.7 [8] and with RAW264.7 [9] was Active. Also, the result in the data set on RAW264.7 [10] was inactive.
Regarding `CC(C)C[C@@H](C=O)NC(=O)[C@H](CC(C)C)NC(=O)[C@H](CC(C)C)NC(=O)OCc1ccccc1` (Cbz-Leu-Leu-Leu-aldehyde), the result with RAW264.7 [11] and in the data set with RAW264.7 [12] was Active. Also, in the data set with RAW264.7 [13], the result was inactive.

The record behind these values is ChEMBL document CHEMBL5712885, “A chromatin activity-based chemoproteomic approach reveals a transcriptional repressome for gene-specific silencing” (Nat Commun, 2014).
